In one series the test system is Spinacia oleracea. Put plainly: Inhibition of photosynthetic electron transport in Spinacia oleracea (spinach) chloroplasts assessed as decrease in oxygen evolution measured after irradiated with 250 W halogen lamp by herbicidal assay in presence of electron acceptor 2,6-dichlorophenol-indophenol. The format is functional. Particulars: L., light or radiation study. The method, boiled down:
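Spinach chloroplasts in phosphate buffer (0.02 mol·L-1, pH 7.2) with sucrose 0.4 mol·L-1, MgCl2 0.005 mol·L-1, NaCl 0.015 mol·L-1; chlorophyll 30 mg/L. DCPIP photoreduction followed under ~100 W/m2 halogen light through 4 cm water filter, 22 °C. Compounds in DMSO (up to 4%). IC50 = molar concentration giving 50% drop in oxygen evolution versus untreated control.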

Series [1] can be described thus: Lipophilicity, log P of the compound. Particulars: octanol/water. The class given is physicochemical.
The next series deals with Chlorella vulgaris. The series is described as follows: Antialgal activity in green algae Chlorella vulgaris assessed as reduction of chlorophyll content. The format is functional, organism-based. Summed up: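 Algal suspensions (initial Chl 0.01 mg·L-1) grown 7 days, 16 h light/8 h dark, PAR 80 μmol/m2∙s, pH 7.2, with compound at 0.83–100 μmol·L-1 (DMSO ≤0.25%, same in controls). Chl extracted into methanol, read spectrophotometrically. IC50 = concentration halving chlorophyll versus control, or % of control ± S.D.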

Setting [2] is: Chlorella vulgaris, read-out: IC50.

Usually IC50 stands for the concentration that inhibits the measured activity by half. Usually logP stands for a log measure of how a compound divides between an organic and an aqueous phase. The low end stands for lower lipophilicity, the high end for higher lipophilicity. Consider `Cc1ccc(NC(=O)c2cncc(Cl)n2)cc1I`, for which the 50% inhibitory concentration (IC50) in the series on Spinacia oleracea is 51 µM; with Chlorella vulgaris it was “ND(Insoluble)”. The same compound returned a log partition coefficient (logP) in series [1] of 3.33.

Regarding `Cc1cc(NC(=O)c2cnc(C(C)(C)C)cn2)ccc1Cl`, the IC50 stood at 190 µM in the series on Spinacia oleracea and 44 µM in the series on Chlorella vulgaris (setting [2]). For the same compound, the logP in series [1] amounted to 3.76.

Regarding `CC(C)(C)c1ncc(C(=O)Nc2ccccc2F)nc1Cl`, the values for the IC50 with Spinacia oleracea and in the series with Chlorella vulgaris (setting [2]) were 69 µM and 89 µM, respectively. This compound gave a logP in series [1] of 3.78.

`CC(C)(C)c1ncc(C(=O)Nc2ccc(C(F)(F)F)cc2)nc1Cl`: the values for the IC50 with Spinacia oleracea and in the series on Chlorella vulgaris were 184 µM and “ND(Insoluble)”, respectively. The compound also returned a logP in series [1] of 4.54.

For `Cc1cc(NC(=O)c2cncc(Cl)n2)ccc1Cl`, the figures for the IC50 in the series with Spinacia oleracea and in the series with Chlorella vulgaris (setting [2]) were 595 µM and 80 µM, respectively. In series [1], this compound had a log partition coefficient (logP) of 2.53.

`CN(C)C(=O)Nc1ccc(Cl)c(Cl)c1` [DCMU] displayed a log partition coefficient (logP) in series [1] of 2.76.
